Results: ChEMBL document CHEMBL1134346, “Labeling and evaluation of N-[11C]methylated quinoline-2-carboxamides as potential radioligands for visualization of peripheral benzodiazepine receptors” (J Med Chem, 2001)

Key:
[1] = species: Rattus norvegicus; assay: Tissue (adrenal gland) concentration of radioactivity at 30 min post-injection into Albino male CD rats with vehicle.; assay type: ADME, organism-based; details: in vivo, 0.5 h
In short: (§1)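 Separate groups of five rats received tail-vein PK 11195 (1.4-1.6 mg; 5 mg/kg) in 30 µL DMSO:EtOH 1:1, or vehicle alone, immediately before iv radioligand (90-170 µCi in saline, 0.9-1 Ci/µmol). Rats were decapitated at 30 min and tissues gamma-counted; values are %I.D./g.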

[2] = species: Rattus norvegicus; assay: Tissue (liver) distribution in Albino male CD rats after 60 minutes expressed as percent of injected dose per gram of organ.; assay type: ADME, organism-based; details: in vivo, 1 h
In short: (§2)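 Male albino CD rats (225-250 g) received the 11C-labelled radioligand in saline by tail-vein injection. Three rats per time point were decapitated under light ether anaesthesia at 5, 15, 30, 60 or 90 min. Blood was collected heparinized and plasma separated by centrifugation. The pituitary was dissected from the brain. Lung, liver (three-lobe pieces) and right deltoid muscle were sampled, washed in cold saline, gamma-counted and weighed. Results are %I.D./g.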

[3] = species: Rattus norvegicus; assay: Tissue (pituitary) distribution in Albino male CD rats after 60 minutes expressed as percent of injected dose per gram of organ.; assay type: ADME, organism-based, Pituitary gland; details: in vivo, 1 h; in short: as §2
[4] = molecular target: Translocator protein (Rattus norvegicus) (UniProt P16257); assay: Tissue (cortex) concentration of radioactivity at 30 min post-injection into Albino male CD rats after pretreatment with cold PK 11195.; assay type: functional; in short: as §1
Translocator protein (Rattus norvegicus), sequence (P16257 whole entry, looked up): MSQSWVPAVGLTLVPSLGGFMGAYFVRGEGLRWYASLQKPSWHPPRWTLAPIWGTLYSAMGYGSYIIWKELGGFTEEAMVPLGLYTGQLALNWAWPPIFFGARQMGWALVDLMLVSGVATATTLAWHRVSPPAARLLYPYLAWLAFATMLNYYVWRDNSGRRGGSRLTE

[5] = species: Rattus norvegicus; assay: Tissue (blood) distribution in Albino male CD rats after 90 minutes expressed as percent of injected dose per gram of organ.; assay type: ADME, organism-based; details: in vivo, 1.5 h
In short: (§3)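 Radioligand given in saline into tail vein of male albino CD rats (225-250 g); 100-200 µCi per animal, 1-2 Ci/µmol at injection depending on radioligand. Three rats per time point were decapitated under light ether anaesthesia. Blood, plasma, brain regions and washed organs were weighed and gamma-counted. Uptake is %I.D./g tissue, mean ± SD.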

[6] = molecular target: Translocator protein (Rattus norvegicus) (UniProt P16257); assay: Tissue (lung) concentration of radioactivity at 30 min post-injection into Albino male CD rats after pretreatment with cold PK 11195.; assay type: functional
In short: (§4)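 Blocking study in male albino CD rats, five per group. Immediately before the 11C radioligand (in saline, i.v. tail vein), rats received 30 µL tail-vein PK 11195 (5 mg/kg; 1.4-1.6 mg) in DMSO:EtOH 1:1, or vehicle. Rats were decapitated at 30 min. Tissues were dissected, washed, gamma-counted and weighed as in the biodistribution study. Results are %I.D./g.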

[7] = species: Rattus norvegicus; assay: Tissue (heart) concentration of radioactivity at 30 min post-injection into Albino male CD rats with vehicle.; assay type: ADME, organism-based; details: in vivo, 0.5 h; in short: as §1
[8] = species: Rattus norvegicus; assay: Tissue (adrenal gland) distribution in Albino male CD rats after 30 minutes expressed as percent of injected dose per gram of organ.; assay type: ADME, organism-based; details: in vivo, 0.5 h; in short: as §3
[9] = species: Rattus norvegicus; assay: Tissue (testicle) distribution in Albino male CD rats after 30 minutes expressed as percent of injected dose per gram of organ.; assay type: ADME, organism-based; details: in vivo, 0.5 h; in short: as §2
[10] = species: Rattus norvegicus; assay: Tissue (lung) distribution in Albino male CD rats after 60 minutes expressed as percent of injected dose per gram of organ.; assay type: ADME, organism-based; details: in vivo, 1 h; in short: as §2
[11] = species: Rattus norvegicus; assay: Tissue (liver) distribution in Albino male CD rats after 30 minutes expressed as percent of injected dose per gram of organ.; assay type: ADME, organism-based; details: in vivo, 0.5 h; in short: as §2
[12] = species: Rattus norvegicus; assay: Tissue (cortex) distribution in Albino male CD rats after 90 minutes expressed as percent of injected dose per gram of organ.; assay type: ADME, organism-based; details: in vivo, 1.5 h; in short: as §3
[13] = species: Rattus norvegicus; assay: Tissue (lung) concentration of radioactivity at 30 min post-injection into Albino male CD rats with vehicle.; assay type: ADME, organism-based; details: in vivo, 0.5 h; in short: as §4
[14] = species: Rattus norvegicus; assay: Tissue (cerebellum) distribution in Albino male CD rats after 5 minutes expressed as percent of injected dose per gram of organ.; assay type: ADME, organism-based; details: in vivo; in short: as §3
[15] = species: Rattus norvegicus; assay: Tissue (testicle) distribution in Albino male CD rats after 90 minutes expressed as percent of injected dose per gram of organ.; assay type: ADME, organism-based; details: in vivo, 1.5 h
[16] = species: Rattus norvegicus; assay: Tissue (kidney) distribution in Albino male CD rats after 60 minutes expressed as percent of injected dose per gram of organ.; assay type: ADME, organism-based; details: in vivo, 1 h; in short: as §3
[17] = species: Rattus norvegicus; assay: Tissue (intestine) distribution in Albino male CD rats after 90 minutes expressed as percent of injected dose per gram of organ.; assay type: ADME, organism-based; details: in vivo, 1.5 h; in short: as §3
[18] = molecular target: Translocator protein (Rattus norvegicus) (UniProt P16257); assay: Tissue (muscle) concentration of radioactivity at 30 min post-injection into Albino male CD rats after pretreatment with cold PK 11195.; assay type: functional; in short: as §4
[19] = species: Rattus norvegicus; assay: Tissue (intestine) distribution in Albino male CD rats after 5 minutes expressed as percent of injected dose per gram of organ.; assay type: ADME, organism-based; details: in vivo; in short: as §3
[20] = species: Rattus norvegicus; assay: Tissue (liver) concentration of radioactivity at 30 min post-injection into Albino male CD rats with vehicle.; assay type: ADME, organism-based; details: in vivo, 0.5 h; in short: as §1
[21] = species: Rattus norvegicus; assay: Tissue (cerebellum) distribution in Albino male CD rats after 60 minutes expressed as percent of injected dose per gram of organ.; assay type: ADME, organism-based; details: in vivo, 1 h; in short: as §3
[22] = species: Rattus norvegicus; assay: Tissue (kidney) concentration of radioactivity at 30 min post-injection into Albino male CD rats with vehicle.; assay type: ADME, organism-based; details: in vivo, 0.5 h; in short: as §1
[23] = species: Rattus norvegicus; assay: Tissue (intestine) distribution in Albino male CD rats after 15 minutes expressed as percent of injected dose per gram of organ.; assay type: ADME, organism-based; details: in vivo, 0.25 h; in short: as §3
[24] = species: Rattus norvegicus; assay: Tissue (blood) distribution in Albino male CD rats after 30 minutes expressed as percent of injected dose per gram of organ.; assay type: ADME, organism-based; details: in vivo, 0.5 h; in short: as §3
[25] = species: Rattus norvegicus; assay: Tissue (testicle) distribution in Albino male CD rats after 5 minutes expressed as percent of injected dose per gram of organ.; assay type: ADME, organism-based; details: in vivo; in short: as §2
[26] = molecular target: Translocator protein (Rattus norvegicus) (UniProt P16257); assay: Tissue (liver) concentration of radioactivity at 30 min post-injection into Albino male CD rats after pretreatment with cold PK 11195.; assay type: functional, tissue-based; in short: as §1
[27] = species: Rattus norvegicus; assay: Tissue (spleen) concentration of radioactivity at 30 min post-injection into Albino male CD rats with vehicle.; assay type: ADME, organism-based; details: in vivo, 0.5 h; in short: as §4
[28] = species: Rattus norvegicus; assay: Tissue (cerebellum) distribution in Albino male CD rats after 15 minutes expressed as percent of injected dose per gram of organ.; assay type: ADME, organism-based; details: in vivo, 0.25 h; in short: as §3
[29] = species: Rattus norvegicus; assay: Tissue (pituitary) distribution in Albino male CD rats after 15 minutes expressed as percent of injected dose per gram of organ.; assay type: ADME, organism-based, Pituitary gland; details: in vivo, 0.25 h; in short: as §2
[30] = species: Rattus norvegicus; assay: Tissue (adrenal gland) distribution in Albino male CD rats after 90 minutes expressed as percent of injected dose per gram of organ.; assay type: ADME, organism-based; details: in vivo, 1.5 h; in short: as §3
[31] = species: Rattus norvegicus; assay: Tissue (intestine) distribution in Albino male CD rats after 30 minutes expressed as percent of injected dose per gram of organ.; assay type: ADME, organism-based; details: in vivo, 0.5 h; in short: as §3
[32] = species: Rattus norvegicus; assay: Tissue (spleen) distribution in Albino male CD rats after 60 minutes expressed as percent of injected dose per gram of organ.; assay type: ADME, organism-based; details: in vivo, 1 h
[33] = species: Rattus norvegicus; assay: Tissue (cortex) distribution in Albino male CD rats after 5 minutes expressed as percent of injected dose per gram of organ.; assay type: ADME, organism-based; details: in vivo; in short: as §3
[34] = species: Rattus norvegicus; assay: Tissue (heart) distribution in Albino male CD rats after 15 minutes expressed as percent of injected dose per gram of organ.; assay type: ADME, organism-based; details: in vivo, 0.25 h; in short: as §3
[35] = species: Rattus norvegicus; assay: Tissue (adrenal gland) distribution in Albino male CD rats after 15 minutes expressed as percent of injected dose per gram of organ.; assay type: ADME, organism-based; details: in vivo, 0.25 h; in short: as §3
[36] = species: Rattus norvegicus; assay: Tissue (heart) distribution in Albino male CD rats after 5 minutes expressed as percent of injected dose per gram of organ.; assay type: ADME, organism-based; details: in vivo; in short: as §3
[37] = species: Rattus norvegicus; assay: Tissue (cortex) concentration of radioactivity at 30 min post-injection into Albino male CD rats with vehicle.; assay type: ADME, organism-based; details: in vivo, 0.5 h; in short: as §1
[38] = species: Rattus norvegicus; assay: Tissue (liver) distribution in Albino male CD rats after 15 minutes expressed as percent of injected dose per gram of organ.; assay type: ADME, organism-based; details: in vivo, 0.25 h; in short: as §3
[39] = species: Rattus norvegicus; assay: Tissue (liver) distribution in Albino male CD rats after 5 minutes expressed as percent of injected dose per gram of organ.; assay type: ADME, organism-based; details: in vivo; in short: as §2
[40] = species: Rattus norvegicus; assay: Tissue (intestine) distribution in Albino male CD rats after 60 minutes expressed as percent of injected dose per gram of organ.; assay type: ADME, organism-based; details: in vivo, 1 h; in short: as §3

I.D./g [1]: 1.6% | I.D./g [2]: 0.32% | I.D./g [3]: 0.25% | I.D./g [4]: > 0.04% | I.D./g [5]: 0.03% | I.D./g [6]: < 0.14% | I.D./g [7]: 0.77% | I.D./g [8]: 2.54% | I.D./g [9]: 0.08% | I.D./g [10]: 1.33% | I.D./g [11]: 0.55% | I.D./g [12]: 0.03% | I.D./g [13]: 0.91% | I.D./g [14]: 0.13% | I.D./g [15]: 0.08% | I.D./g [16]: 0.78% | I.D./g [17]: 0.37% | I.D./g [18]: > 0.07% | I.D./g [19]: 0.25% | I.D./g [20]: 0.3% | I.D./g [21]: 0.05% | I.D./g [22]: 0.45% | I.D./g [23]: 0.32% | I.D./g [24]: 0.06% | I.D./g [25]: 0.06% | I.D./g [26]: < 0.56% | I.D./g [27]: 0.56% | I.D./g [28]: 0.08% | I.D./g [29]: 0.2% | I.D./g [30]: 1.8% | I.D./g [31]: 0.4% | I.D./g [32]: 1.25% | I.D./g [33]: 0.12% | I.D./g [34]: 0.8% | I.D./g [35]: 1.38% | I.D./g [36]: 0.86% | I.D./g [37]: 0.05% | I.D./g [38]: 0.5% | I.D./g [39]: 0.64% | I.D./g [40]: 0.4%
SMILES: CCC(C)N(C)C(=O)c1nc2ccccc2c(-c2ccccc2)c1C (stereo not given)
